# Measurements: publication PMC10524360 (Cell chemical biology, 2023)
# “Also recorded” adds a separate entry of the source. Residues, ends and D or L forms follow the SMILES beside them. *: point of attachment. Cbz = O=C(OCc1ccccc1)*; CH2F = FC*
# Tests used:
# H460^C Cas9 cells [1] = experiment: cell death; assay type: cell-based, human; conditions: for effect on cell death induced by co-treatment of FSEN1 and RSL3: H460^C Cas9, 5 μM RSL3 + 1 μM FSEN1, Z-VAD 10 μM, Nec1s 1 μM; for effect on cell death induced by co-treatment of FSEN1 and RSL3 / effect on cell death induced by DHA and FSEN1 together: Fer-1 2 μM, DFO 100 μM, idebenone 10 μM, tocopherol 10 μM; for minimal dose that achieves maximal synergy for inducing ferroptosis: checkerboard FSEN1 (0–15 μM) x RSL3 (0–15 μM)
# Method in brief: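 H460C Cas9 cells get dose series of RSL3 or DHA with vehicle or 1 μM FSEN1, plus ferroptosis inhibitors where indicated (Fer-1 2 μM, DFO 100 μM, idebenone 10 μM, tocopherol 10 μM). Dead cells are stained with SYTOX Green and imaged on IncuCyte over 24 hr. Lethal fraction is dead/total cells, and its AUC is fit against concentration (variable slope) for EC50. Mean ± SEM, 2–3 biological replicates.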
# H460^C GPX4^KO cells = experiment: cell death; assay type: cell-based, human
# Method in brief: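 Cells were seeded in triplicate at 1000–1500 cells/well (384-well) 24 h before treatment. Test compound was added in medium with 30 nM SYTOX Green, and the plates were imaged (IncuCyte, 37°C, 5% CO2) every 1.5 or 3 h over 24 h. Lethal fraction = SYTOX+/(SYTOX+ plus mCherry+) objects; AUC averaged over three biological replicates; EC50 from a variable-slope fit.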
# H460^C FSP1^KO cells = experiment: cell death; assay type: cell-based, human; conditions: for cell death, single agent: 24 h library screen, 40 μM compounds
# Method in brief: (§1)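 H460C knockout cells (mFSP1-overexpressing where stated) were seeded at 1500 cells/well in 384-well plates 24 h before treatment. Drug-containing medium with 30 nM SYTOX Green was added and cells were imaged in an IncuCyte at 37°C, 5% CO2 every 4 h for 24 h. Lethal fraction = SYTOX+/(SYTOX+ plus mCherry+) objects; AUC was fitted to a variable-slope curve for EC50.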
# purified mFSP1 = target: T1, purified mFSP1 (Mus musculus, UniProt Q8BUE4); experiment: in vitro mFSP1 CoQ1 oxidoreductase activity assay; assay type: biochemical; conditions: 125 nM mFSP1
# T1 sequence (Q8BUE4 2-380 isoform Q8BUE4-2 limits assumed): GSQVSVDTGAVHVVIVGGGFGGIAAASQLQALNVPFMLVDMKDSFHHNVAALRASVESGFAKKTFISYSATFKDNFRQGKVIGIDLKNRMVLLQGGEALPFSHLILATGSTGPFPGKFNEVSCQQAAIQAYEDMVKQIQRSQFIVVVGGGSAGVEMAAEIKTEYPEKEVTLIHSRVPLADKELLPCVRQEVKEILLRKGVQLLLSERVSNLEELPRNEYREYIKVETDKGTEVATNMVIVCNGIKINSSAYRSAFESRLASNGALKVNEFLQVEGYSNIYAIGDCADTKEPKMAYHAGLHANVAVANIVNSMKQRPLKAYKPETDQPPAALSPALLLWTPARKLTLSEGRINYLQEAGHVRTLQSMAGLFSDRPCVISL
# Method in brief: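 Purified enzyme in PBS was shaken briefly with the test compound (DMSO) and preincubated 30 min at RT. A 2X NADH/CoQ1 mix started the reaction; final 400 μM CoQ1, 500 μM NADH, 0.01–20 μM compound. Mouse FSP1 was used at 125 nM to match the specific activity of 12.5 nM human FSP1. Absorbance at 355 nm was read every 2.5 min; percent activity was used for IC50.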
# H460^C Cas9 cells [2] = experiment: lipid peroxidation assay; assay type: cell-based, human; conditions: 1 μM FSEN1 with 200 nM RSL3
# Method in brief: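 Cells in 6-well plates were treated 5 h with 200 nM RSL3 ± 1 μM test compound. They were washed in DPBS with Ca/Mg, labelled with BODIPY 581/591 C11 and trypsinised. Green fluorescence was measured by flow cytometry (FITC channel, >10,000 cells). Mean ± SD of n=3; one-way ANOVA with Tukey's test.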
# FSP1 = target: T2, FSP1 (Homo sapiens, UniProt Q9BRQ8); experiment: FSP1 enzyme kinetics; assay type: biochemical
# T2 sequence (Q9BRQ8 2-373 limits assumed): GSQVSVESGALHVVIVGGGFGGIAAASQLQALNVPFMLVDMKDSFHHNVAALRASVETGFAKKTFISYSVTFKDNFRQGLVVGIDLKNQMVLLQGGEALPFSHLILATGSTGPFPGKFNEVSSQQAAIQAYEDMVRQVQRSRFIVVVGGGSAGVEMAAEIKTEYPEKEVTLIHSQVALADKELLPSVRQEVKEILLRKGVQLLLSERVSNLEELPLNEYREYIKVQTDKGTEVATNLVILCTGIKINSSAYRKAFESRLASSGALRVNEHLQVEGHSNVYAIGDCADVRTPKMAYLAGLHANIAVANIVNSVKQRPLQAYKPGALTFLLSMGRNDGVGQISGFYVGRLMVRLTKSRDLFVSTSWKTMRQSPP
# Method in brief: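 His-tagged human FSP1 (expressed in E. coli, Ni-NTA purified) in PBS was preincubated 30 min at RT with the test compound. NADH series: 25 nM enzyme, 10 μM CoQ-coumarin, 1–50 μM NADH, 50–500 nM compound. CoQ-coumarin series: 6.25 nM enzyme, 1–30 μM CoQ-coumarin, 200 μM NADH, 12.5–125 nM compound. Fluorescence (Ex 405/Em 475 nm) read every 15 s at RT; three biological replicates; Vmax and Km by nonlinear regression.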
# NQO1 = NQO1 (Homo sapiens, UniProt P15559); experiment: in vitro NQO1 CoQ1 oxidoreductase activity assay; assay type: biochemical; conditions: increasing concentrations of FSEN1
# A549 lung cancer cells = experiment: RSL3-induced cell death in A549 cells; assay type: cell-based, human; conditions: RSL3 with 1 μM FSEN1
# A375 melanoma cells = experiment: cell death in A375 cells; assay type: cell-based, human; conditions: 1 μM FSEN1
# Method in brief: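 Melanoma cells were treated with the test compound (1 μM), with 2 μM Fer-1 where indicated. Cell death was quantified as SYTOX Green-positive objects per mm2; mean ± SEM of two biological replicates.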
# [3] = in vivo pharmacokinetics in mice; parameters: species or system BALB/c mice; conditions: single 20 mg/kg I.P. dose
# Method in brief: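 Mice (20–25 g) were group-housed five per cage at 22°C on a 12 h light/dark cycle. Each received a single 20 mg/kg intraperitoneal dose in a vehicle containing 20% DMSO, 20% ethanol and 20% PEG40. Plasma Cmax and elimination half-life are reported as median (IQR), n=5.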
# [4] = metabolic stability in mouse liver microsomes; assay type: in vitro ADME; conditions: mouse liver microsomes 0.5 mg/mL, 2 μM FSEN1
# Method in brief: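 The test compound (2 μM) was incubated with 0.5 mg/mL mouse liver microsomes and 1.0 mM NADPH at 37°C, in triplicate, and sampled at 0, 5, 15, 30 and 45 min. Controls were no NADPH (negative) and 2 μM midazolam (positive). t1/2 = ln2/k; CLint = ln2/t1/2 × incubation volume/microsomal protein (μL/min/mg).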
# [5] = test system: FSP1^KO cells overexpressing mFSP1; experiment: RSL3-induced ferroptosis in FSP1 knockout cells overexpressing mouse FSP1; assay type: cell-based, human
# Method in brief: as §1
# NQO1, sequence (P15559 2-274 limits assumed): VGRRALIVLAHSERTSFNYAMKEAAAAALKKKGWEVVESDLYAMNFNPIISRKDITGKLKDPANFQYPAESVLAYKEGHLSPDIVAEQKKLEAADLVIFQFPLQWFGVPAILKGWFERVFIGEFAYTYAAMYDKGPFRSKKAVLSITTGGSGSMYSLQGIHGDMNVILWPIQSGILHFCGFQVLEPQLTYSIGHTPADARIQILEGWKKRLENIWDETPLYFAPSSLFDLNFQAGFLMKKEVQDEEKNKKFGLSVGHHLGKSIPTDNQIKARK
compound,measurement,setting,value
COC(=O)C[C@H](NC(=O)[C@H](C)NC(=O)[C@@H](NC(=O)OCc1ccccc1)C(C)C)C(=O)CF [Z-VAD-FMK] (Cbz-Val-Ala-Asp(OMe)-CH2F),effect on cell death induced by co-treatment of FSEN1 and RSL3,H460^C Cas9 cells [1],no effect
"Cc1ccc(-c2c(C#N)c(N)n3c(nc4ccccc43)c2C#N)cc1 [iFSP1, reference compound]","cell death, single agent",H460^C Cas9 cells [1]; H460^C Cas9 cells,not in the H460^C Cas9 cells
same,"cell death, single agent",H460^C GPX4^KO cells,selectively triggered cell death
COC(=O)c1ccc([C@@H]2c3[nH]c4ccccc4c3C[C@@H](C(=O)OC)N2C(=O)CCl)cc1 [RSL3],"cell death, single agent",H460^C Cas9 cells [1]; H460^C Cas9 cells,not the H460^C Cas9 cells
same,minimal dose that achieves maximal synergy for inducing ferroptosis,H460^C Cas9 cells [1]; H460^C Cas9 cells,0.55 µM
same,"cell death, single agent",H460^C FSP1^KO cells; H460^C FSP1^KO cells,cytotoxic
COC1=C(OC)C(=O)C(CCCCCCCCCCO)=C(C)C1=O [idebenone],effect on cell death induced by co-treatment of FSEN1 and RSL3,H460^C Cas9 cells [1],blocked
same,effect on cell death induced by DHA and FSEN1 together,"H460^C Cas9 cells [1]; H460^C cells, 1 μM FSEN1",strongly suppressed
"CC(=O)N(O)CCCCCNC(=O)CCC(=O)N(O)CCCCCNC(=O)CCC(=O)N(O)CCCCCN [DFO, deferoxamine]",effect on cell death induced by co-treatment of FSEN1 and RSL3,H460^C Cas9 cells [1],blocked
same,effect on cell death induced by DHA and FSEN1 together,"H460^C Cas9 cells [1]; H460^C cells, 1 μM FSEN1",completely suppressed
tocopherol,effect on cell death induced by co-treatment of FSEN1 and RSL3,H460^C Cas9 cells [1],blocked
same,effect on cell death induced by DHA and FSEN1 together,"H460^C Cas9 cells [1]; H460^C cells, 1 μM FSEN1",strongly suppressed
COc1ccc(N2CCN(Cc3cn4c(-c5ccc(Br)cc5)nnc4s3)CC2)cc1 [FSEN1],sensitization to cell death induced by GPX4 inhibitors RSL3 and ML162,"H460^C Cas9 cells [1]; H460^C Cas9 cells, 1 μM FSEN1",sensitized
same,sensitization to cell death induced by DHA and FINO2,"H460^C Cas9 cells [1]; H460^C cells, 1 μM FSEN1",strongly sensitized
same,minimal dose that achieves maximal synergy for inducing ferroptosis,H460^C Cas9 cells [1]; H460^C Cas9 cells,0.55 µM
same,EC50,"H460^C GPX4^KO cells; read-out: EC50 for triggering cell death, lethal fraction (AUC) over 24 hr",69.4 nM
same,effect on CoQ1 oxidoreductase activity of purified mFSP1,purified mFSP1,no effect
same,lipid peroxidation (BODIPY C11),H460^C Cas9 cells [2],sensitized cells to lipid peroxidation
same,change in Kcat values,FSP1; as FSEN1 concentrations increased,decrease
same,mechanism of FSP1 inhibition,"FSP1; varied NADH and CoQ-coumarin, parallel Lineweaver-Burke slopes",uncompetitive inhibitor
same,effect on CoQ oxidoreductase activity of NQO1,NQO1,no effect
same,sensitizing effect on ferroptosis induction,A549 lung cancer cells,particularly large sensitizing effect
same,ferroptosis in the absence of an RSL3 co-treatment,A375 melanoma cells,induced a small amount of ferroptosis
same,median elimination half-life,"[3]; n=5, IQR 6.1 – 8.8",8.0 h
same,median maximum plasma concentration,"[3]; n=5, IQR 71.0–123.0",97.6 ng/mL
same,intrinsic clearance (CLint),[4],11.54 μL/min/mg protein
same,additional sensitization to DHA and FINO2 induced cell death,"H460^C FSP1^KO cells; FSP1^KO cells, 1 μM FSEN1",no additional sensitizing effect
same,effect on sensitivity to RSL3-induced cell death,"H460^C FSP1^KO cells; H460^C FSP1^KO cells, 1 μM FSEN1",did not result in any additional sensitization; also recorded: no effect
same,effect on ferroptosis sensitivity (RSL3),"[5]; FSP1^KO cells overexpressing mFSP1, 1 μM FSEN1",no effect
same,effect on sensitivity to RSL3,"[5]; FSP1^KO cells overexpressing mFSP1, FSEN1 up to 15 μM",no effect
"CCOC(=O)c1ccc(NC2CCCCC2)c(N)c1 [Fer-1, ferrostatin-1]",effect on cell death induced by co-treatment of FSEN1 and RSL3,H460^C Cas9 cells [1],blocked
same,effect on cell death induced by DHA and FSEN1 together,"H460^C Cas9 cells [1]; H460^C cells, 1 μM FSEN1",strongly suppressed
CN1C(=O)NC(Cc2c[nH]c3c(Cl)cccc23)C1=O (centres unmarked) [Nec1s],effect on cell death induced by co-treatment of FSEN1 and RSL3,H460^C Cas9 cells [1],no effect
"C[C@H]1[C@@H](O)O[C@@H]2O[C@@]3(C)CC[C@H]4[C@H](C)CC[C@@H]1[C@@]24OO3 [DHA, dihydroartemisinin, reference compound]","cell death, single agent",H460^C Cas9 cells [1]; H460^C Cas9 cells,induced minimal amounts of ferroptosis on its own
same,"cell death, single agent",H460^C FSP1^KO cells; H460^C FSP1^KO cells,selectively induced cell death
